Legend:
[1] = Drug transport in human Caco2 cells assessed as basolateral excretion of compound treated with genistein at 2 uM after 4 hrs by UPLC-MS/MS analysis in presence of BCRP inhibitor Ko143; format: ADME, cell-based; conditions: caco-2, 4 h
Procedure, shortened: (§1)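 Caco-2 TC7 monolayers on 3 μm polycarbonate inserts, used 19–22 days post-seeding (TEER ≥460 Ω/cm2). Genistein 2 or 10 μM in HBSS pH 7.4 applied apically, ±5 μM Ko143 apically; sampling both sides at 0–4 h hourly with replacement, triplicate. Genistein and four conjugates plus intracellular amounts at 4 h by UPLC-MS/MS; mass balance versus dose added.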

[2] = Drug transport in human Caco2 cells assessed as basolateral excretion of compound treated with genistein at 10 uM after 4 hrs by UPLC-MS/MS analysis in presence of BCRP inhibitor Ko143; format: ADME, cell-based; conditions: caco-2, 4 h; procedure, shortened: as §1
Blood = assay: Stability in Wistar rat blood at 3 uM up to 4 hrs by UPLC-MS/MS analysis; format: ADME, tissue-based
Procedure, shortened: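 Genistein glucuronide mixture (G-7-G plus G-4′-G, 3 μM) with 3.8 μM genistein incubated in fresh rat whole blood, 37°C shaking water bath. Sampled at 0, 60, 120 and 240 min. Reaction stopped with acetonitrile containing daidzein internal standard. Genistein and conjugates quantified by UPLC-MS/MS using multiple reaction monitoring. n = 3.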

[3] = Stability in potassium phosphate buffer at pH 7.4 up to 4 hrs; format: physicochemical; conditions: pH 7.4, 4 h
Procedure, shortened: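 Negative control run under the blood-incubation conditions but in 50 mM potassium phosphate buffer, pH 7.4, instead of blood. Genistein glucuronides (G-7-G plus G-4′-G, with aglycone) or sulfates (G-7-S plus G-4′-S, with aglycone) held at 37°C in a shaking water bath up to 4 h. Sampled at 0, 60, 120 and 240 min and read by UPLC-MS/MS.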

Row | SMILES | Drug transport [1] | Drug transport [2] | Stability (Blood) | Stability [3]
1 | O=c1c(-c2ccc(OS(=O)(=O)O)cc2)coc2cc(O)cc(O)c12 | Active | Active | Stable | Stable
2 | O=c1c(-c2ccc(O)cc2)coc2cc(OS(=O)(=O)O)cc(O)c12 | Active | Active | Stable | Stable
